Results on 12 compounds are retold here after ChEMBL document CHEMBL1146504, “Resveratrol derivatives and their role as potassium channels modulators” (J Nat Prod, 2004).

Each structure is given as a SMILES string. Active and inactive are the calls of the source. No cut-off for these calls is given here.

What all share (format): cell-based
In assay [1] the test system is F11. The assay is described as follows: Blockade of delayed rectifier potassium channel in mouse rat hybrid F11 cells at 90 uM by whole-cell patch clamp technique. In outline:
(§1)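 F11 cells (mouse neuroblastoma N18TG-2 × rat DRG) grown in DMEM with 4.5 g/L glucose and 10% FCS at 37 °C, 5% CO2, and plated about 24 h before recording. Whole-cell clamp with compensated capacitance and series resistance. Pipette: K-aspartate 130 mM, EGTA 10 mM, MgATP 1 mM, pCa 7. Cells perfused with low-K physiologic solution; step to 60 mV from −60 mV holding; TEA-isolated current. Drug applied by perfusion, DMSO 1:2000 final.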

In assay [2] the test system is F11. The assay is described as follows: Blockade of sodium channel in mouse rat hybrid F11 cells by whole-cell patch clamp technique. In outline:
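F11 cells (mouse neuroblastoma N18TG-2 × rat DRG hybrid) grown in DMEM with 4.5 g/L glucose and 10% FCS at 37 °C, 5% CO2. Cells were plated and incubated about 24 h before whole-cell recording. Pipette solution was K-aspartate based at pCa 7 with 1 mM MgATP. Compounds came from 300 mM DMSO stocks, with DMSO at 1:2000 final, and were delivered by local perfusion. Capacitance and series resistance were compensated 85–95%.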

In assay [3] the test system is F11. The assay is described as follows: Blockade of inward rectifier potassium channel in mouse rat hybrid F11 cells at 45 uM by whole-cell patch clamp technique.
Assay [4] concerns F11. The assay is described as follows: Blockade of delayed rectifier potassium channel in mouse rat hybrid F11 cells at 45 uM by whole-cell patch clamp technique. In outline: as §1
Assay [5] has as its system F11. The assay is described as follows: Blockade of inward rectifier potassium channel in mouse rat hybrid F11 cells at 36 uM by whole-cell patch clamp technique.
The subject of assay [6] is F11. The assay is described as follows: Blockade of delayed rectifier potassium channel in mouse rat hybrid F11 cells at 36 uM by whole-cell patch clamp technique. A digest of the protocol: as §1

As for `Oc1ccc(CCc2cc(O)cc(O)c2)cc1`, the Activity with F11 [1] stood at 52%. Consider `Oc1cc(O)cc(CCc2ccc(OCc3ccccc3)cc2)c1`, for which the Activity in the assay with F11 [1] was found to be 89%. Turning to `COc1ccc(/C=C\c2cc(O)cc(O)c2)cc1`, the result in the assay with F11 [2] was Active. In the assay on F11 [1], the Activity came to 70.4%. `COc1cc(O)cc(CCc2ccc(O)cc2)c1` gave an Activity in the assay on F11 [1] of 69%.

Regarding `Oc1cc(CCc2ccc(OCc3ccccc3)cc2)cc(OCc2ccccc2)c1`, the Activity with F11 [1] stood at 50%. Still for that read-out and setting: the value for `COc1ccc(CCc2cc(OC)cc(OC)c2)cc1` was 38.6%; that for `Oc1ccc(/C=C/c2cc(O)cc(O)c2)cc1` was 42.9%; that for `Oc1ccc(CCc2cc(O)cc(OCc3ccccc3)c2)cc1` was 89%. As for `CC(C)=CCc1c(O)cc(CCc2ccc(O)cc2)cc1O`, the Activity was determined as 50.1% in the assay on F11 [3] and 74% with F11 [4]. In the assay on F11 [1], `c1ccc(COc2ccc(CCc3cc(OCc4ccccc4)cc(OCc4ccccc4)c3)cc2)cc1` had an Activity of 57%. For `COc1ccc(CCc2cc(O)cc(O)c2)cc1`, in the assay with F11 [2], the result was Active. Also, the Activity in the assay on F11 [1] was determined as 89.4%.

Consider `CC(C)=CCOc1cc(O)cc(CCc2ccc(O)cc2)c1`, for which the Activity in the assay with F11 [5] turned out to be 53.7%; in the assay with F11 [6], 55.5%.
